Experimental data: publication PMC5632222 (Journal of pharmaceutical and biomedical analysis, 2017)

Key:
[1] = Stability of VX-970 in stock solution; type: physicochemical
[2] = system: pooled female rat microsomes; assay: Glucuronidation incubation in permeabilized rat microsomes; type: in vitro ADME
Method in brief: (§1)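 Pooled liver microsomes (human for line 1, female rat for line 2), permeabilized with 25 µg/mL alamethicin at 0.25 mg/mL protein in 0.1 M phosphate pH 7.4, 50 mM Tris-HCl, 10 mM MgCl₂. Test compound at 5,000 ng/mL; started with […]. Sampled at 0 and 60 min, quenched in acetonitrile, run in triplicate. LC-MS/MS read parent and the 639.5>433.5 glucuronide channel.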

[3] = Stability of VX-970 in human plasma; type: in vitro ADME
Method in brief: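 Test compound was spiked into human plasma at QC levels of 5, 150 and 4000 ng/mL, in triplicate. Long-term stability: 8 months at -80 °C, read against freshly prepared standard curves. Freeze/thaw: 3 cycles, frozen at -80 °C and thawed on separate days, compared with fresh samples. Bench stability: 4 h at room temperature. Quantitation was by LC-MS/MS with deuterated internal standard.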

[4] = Plasma pharmacokinetics in a patient after IV infusion of VX-970; type: in vivo, human
Method in brief: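 One patient received a 1 h IV infusion at 60 mg/m², with blood sampled from 0 to 72 h. Plasma (50 µL) was spiked with deuterated internal standard, precipitated with acetonitrile, diluted with water and run by positive-ESI MRM LC-MS/MS. Calibration spanned 3–5000 ng/mL, and the glucuronide channel was also monitored. PK parameters were derived non-compartmentally.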

[5] = system: pooled human liver microsomes; assay: Glucuronidation incubation in permeabilized human microsomes; type: in vitro ADME
Method in brief: as §1

[6] = type: in vitro ADME; details: bile spiked human plasma, room temperature 4 h
Method in brief: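 Bile from treated animals, containing the direct glucuronide, was spiked into human plasma. Parent compound was quantitated by LC-MS/MS before and after 4 h at room temperature. Bile was also spiked into phosphate buffers at pH 5, 6, 7, 8 and 9 with the same 4 h room-temperature hold. The glucuronide was monitored via the 639.5>433.5 channel.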

[7] = one patient, 1 h IV infusion 60 mg/m^2, non-compartmental

Stability (%) ([1]; stock solution 8 months, −80 °C, 100,000 ng/mL): 95.7% | Stability (%) ([1]; stock solution 6 h, ambient temp, 100,000 ng/mL): 96.7% | Metabolite in the 639.3>433.5 m/z glucuronide channel ([2]; rat microsome incubation of VX-970): No metabolite was observed | Drug remaining in the incubation mixture ([2]; rat microsomes 0.25 mg/mL, 5,000 ng/mL VX-970, UDPGA, 60 min): 87.5% | recovery at 8 months ([3]; human, plasma): 92.2 to 100% | Stability (%) ([3]; plasma 3 freeze-thaw cycles, −80 °C, QCH 4000 ng/mL): 98.1% | Stability (%) ([3]; plasma 3 freeze-thaw cycles, −80 °C, QCL 5 ng/mL): 98.1% | Stability (%) ([3]; plasma 3 freeze-thaw cycles, −80 °C, QCM 150 ng/mL): 99.6% | Stability (%) ([3]; plasma 8 months, −80 °C, QCH 4000 ng/mL): 96.2% | Stability (%) ([3]; plasma 8 months, −80 °C, QCL 5 ng/mL): 92.2% | Stability (%) ([3]; plasma 8 months, −80 °C, QCM 150 ng/mL): 100.1% | Stability (%) ([3]; plasma 4 h, ambient temp., QCH 4000 ng/mL): 100.2% | Stability (%) ([3]; plasma 4 h, ambient temp., QCL 5 ng/mL): 96.2% | Stability (%) ([3]; plasma 4 h, ambient temp., QCM 150 ng/mL): 96.0% | AUC(0-inf) ([4]; human, plasma, iv, 60 mg/m^2): 2.5 µg·h/mL | AUC(0-t) ([4]; human, plasma, iv, 60 mg/m^2): 2.43 µg·h/mL | Cmax ([4]; human, plasma, iv, 60 mg/m^2): 0.343 µg/mL | half-life ([4]; human, plasma, iv, 60 mg/m^2): 14 h | Cl [4, 7]: 24.0 L/h/m^2 | Vss [4, 7]: 386 L/m^2 | Drug remaining in the incubation mixture ([5]; human microsomes 0.25 mg/mL, 5,000 ng/mL VX-970, UDPGA, 60 min): 99.9% | Glucuronidation ([5]; permeabilized human microsomes, 5,000 ng/mL VX-970, 60 min): no glucuronidation | VX-970 concentrations in bile spiked plasma, % stable [6]: 96.5%
SMILES: CNCc1ccc(-c2cc(-c3nc(-c4ccc(S(=O)(=O)C(C)C)cc4)cnc3N)on2)cc1 [VX-970]
